High-throughput results from PubChem.
E-sel inducer: E-selectin induction on HUVECs. P16581. HUVEC E-selectin immunofluorescence imaging; normalized: neutral wells 0, TNF-alpha wells 100. activation, % at 7.58 µM. 0.37% of 260,000 active. AID 686992;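 active = mean E-selectin-positive cell signal at least 10% of the positive control, reached in at least 60% of replicates, without over 20% cell loss; inconclusive = no rule given, readout overlaps actives, possibly toxicity-flagged; inactive = the rest, including those meeting only one limit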
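Read-out: % PE-positive cells | Test system: HUVEC | Doses: One compound dose added by pin transfer | Buffer or medium: EGM-2 over gelatin coat | Signal: Immunofluorescence imaging | Benchmarks: TNF-alpha, DMSO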
SIRT5 inh: sirtuin-5 (human) deacylase inhibition. 1.1% of 330,000 active. inhibition, % at 15 µM. Purified SirT5, succinyl-peptide AMC, trypsin-coupled fluorescence; in the data active = inhibition above about 15%; inconclusive = no clear call, values can overlap the other calls
Target sequence (Q9NXA8 whole entry, looked up): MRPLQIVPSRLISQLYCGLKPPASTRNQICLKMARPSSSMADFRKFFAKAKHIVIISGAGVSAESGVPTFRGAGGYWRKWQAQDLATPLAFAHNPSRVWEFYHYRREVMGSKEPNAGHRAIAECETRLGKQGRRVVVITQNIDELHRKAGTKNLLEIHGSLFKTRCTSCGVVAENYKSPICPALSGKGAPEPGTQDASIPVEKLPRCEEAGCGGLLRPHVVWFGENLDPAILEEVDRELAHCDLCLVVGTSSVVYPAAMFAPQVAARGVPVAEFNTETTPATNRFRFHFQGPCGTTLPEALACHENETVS
PglD inh: blocks C. jejuni PglD acetyltransferase activity; 0.098% of 360,000 active; inhibition, % at 12.5 µM; purified PglD enzyme, DTNB colorimetric CoA detection; in the data active = inhibition above about 16%, passing the limit was not always enough; inconclusive = no clear call, values can overlap the other calls
DENV2 CPE rescue: inhibitors of DENV2 cytopathic effect; DENV2-infected cells, cytopathic effect rescue, plate reader; CPE inhibition, % at 9.99 µM; 1.7% of 350,000 active; AID 651640; in the data active = CPE inhibition above about 20%, passing the limit was not always enough; inconclusive = no clear call, values can overlap the other calls; tested in BHK-21 cells;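 also: 0% = median of neutral control wells and 100% = median of positive control wells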
ERAP1 inh: inhibitors of human ERAP1 aminopeptidase; Q9NZ08; 0.15% of 340,000 active; inhibition, % at 10.7 µM; recombinant ERAP1, Leu-AMC fluorescence, 60 min;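 active = mean replicate inhibition of at least 30%, or all replicates individually reaching that 30% level; inactive = mean below 30% and not every replicate reaching it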;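 also: 0% = neutral control wells and 100% = L-leucinethiol positive control wells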
* marks the source's active call; other numbers are inactive results; ? = inconclusive; . = no result shown. Only some compounds are listed: those with a hit (about 2.5% of all), similar ones and a draw of the others.

SMILES	E-sel inducer	SIRT5 inh	PglD inh	DENV2 CPE rescue	ERAP1 inh
CCCCNCC(=O)Nc1ccc(NC(=O)CNCCCC)cc1	.	.	3	.	.
O=C(C[C@@H]1C[C@H]2c3cc(NC(=O)c4ccc5c(c4)OCO5)ccc3O[C@H]2[C@H](CO)O1)NCc1ccc(Oc2ccccc2)cc1	1	22*	-1	7	1
C[C@H](CO)N1C[C@H](C)[C@@H](CN(C)S(=O)(=O)c2cn(C)cn2)Oc2ccc(NC(=O)C3CC3)cc2CC1=O	0	16*	1	-8	1
CS(=O)(=O)N1CCCCN2[C@H](CO)[C@H](c3ccc(C4=CCCC4)cc3)[C@@H]2C1	0	6	-4	29*	2
C[C@@H]1CN([C@@H](C)CO)C(=O)c2cc(C#Cc3cccc(F)c3)cnc2O[C@@H]1CN(C)C(=O)C1CC1	1	-1	-2	1	2
CCNC(=O)C[C@H]1C=C[C@H](NC(=O)C2CCC2)[C@@H](CO)O1	0	0	-4	7	1
C[C@@H]1CN([C@@H](C)CO)C(=O)c2cc(-c3ccccc3)cnc2O[C@@H]1CN(C)C(=O)c1cccc(F)c1	0	.	.	.	.
COc1ccc(CN2CCOCCOCCOCCOCCOCC2)cc1	0	0	.	-2	0
CCC(=O)N1[C@H](CO)[C@H](c2ccc(C3=CCCC3)cc2)C12CN(C(=O)COC)C2	0	-2	.	-3	3
CCCN1C[C@H](C)[C@@H](OC)CN(C)C(=O)c2cc(NS(=O)(=O)c3ccccc3)ccc2OC[C@H]1C	0	31*	-1	16	.
Cc1nnc(NC(=O)CSc2nccn2-c2ccc(F)cc2)s1	3	-4	.	1	-3
CCCN(CC(=O)Nc1ccccc1C)C(=O)C1CCN(S(=O)(=O)c2ccc(C)c(C)c2)CC1	1	2	-4	27*	-8
CCN1C(c2ccccc2)=C(c2ccccc2)S/C1=C/C=C1\SC(=S)N(C)C1=O	.	.	-1	.	.
COc1ccc(CCNCc2ccc(OCc3ccc(Cl)nc3)c(OC)c2)cc1OC	.	.	-6	.	.
O=C(Nc1ccccc1)N[C@H](Cc1ccccc1)Cn1cc(CN2C(=O)COC[C@H]2c2ccccc2)nn1	.	1	-3	21*	-2
COc1ccc(NC(=O)CN2C(=O)NC(C)(Cc3ccc(OC)c(OC)c3)C2=O)cc1 (stereo not drawn)	-1	.	5	-2	-2
COCCN1Cc2cccc(C(=O)N3CCN(c4ccccc4)CC3)c2C1=O	.	.	1	.	.
COC(=O)c1ccc(NC(=S)NCCCn2ccnc2)cc1	.	20*	6	-6	-2
C[C@H]1CCCCO[C@H](CN(C)S(=O)(=O)c2ccc(Cl)cc2)[C@@H](C)CN([C@@H](C)CO)C(=O)c2cc(NC(=O)Cc3ccccc3)ccc2O1	0	9	2	109*	3
CC[C@@]12C(=O)N(c3cccc(Br)c3)C(=O)N1[C@H](c1cccc(C)c1)[C@@H]1C(=O)N(Cc3ccccc3)C(=O)[C@@H]12	0	.	-3	.	.
CCC(=O)N(C)C[C@@H]1[C@@H](c2ccc(-c3ccccc3F)cc2)[C@H](CO)N1C(C)=O	0	22*	0	17	-2
CCCN(CCC)CCNC(=O)C1CCCN(S(=O)(=O)c2ccc3c(c2)oc(=O)n3C)C1 (stereo not drawn)	.	.	-5	.	.
C[C@H]1CCCCO[C@@H](CN(C)C(=O)CCCN(C)C)[C@@H](C)CN([C@@H](C)CO)C(=O)c2cc(NC(=O)Cc3ccccc3)ccc2O1	.	0	4	-2	3
C/C=C/c1ccc2c(c1)O[C@@H](CN(C)C(C)=O)[C@@H](C)CN([C@@H](C)CO)S2(=O)=O	1	0	-1	-4	2
COc1ccc(S(=O)(=O)Nc2ccc3c(c2)C(=O)N([C@@H](C)CO)C[C@H](C)[C@H](CN(C)S(=O)(=O)c2ccc(Cl)cc2)OCCCC[C@H](C)O3)cc1	0	-1	-2	25*	1
SMILES	E-sel inducer	SIRT5 inh	PglD inh	DENV2 CPE rescue	ERAP1 inh
CCOC(=O)C1=C[C@@H](C(C)C)N(S(=O)(=O)c2ccc(C)cc2)[C@H]1c1ccc(C(C)C)cc1	0	-7	5	-4	-1
CCOC(=O)CSc1nnc2c3ccccc3n(C)c2n1	.	-3	-7	8	1
C[C@H](CO)N1C[C@H](C)[C@@H](CN(C)Cc2ccccc2)Oc2ccc(NC(=O)C3CCCCC3)cc2CC1=O	0	0	0	38*	1
COc1ccccc1C(=O)N1C[C@@H]2[C@H](c3ccccc31)[C@H](CO)N2C(=O)C1CCCC1	1	0	7	22*	0
C[C@@H]1CN([C@H](C)CO)C(=O)CCCn2cc(nn2)CO[C@H]1CN(C)C(=O)c1cc(-c2ccccc2)on1	0	-1	-4	4	-3
CCNC(=O)[C@@H]1[C@@H](CO)[C@@H]2Cn3c(ccc(/C=C/c4ccccc4)c3=O)[C@@H]2N1C(C)=O	-2	-106	5	62*	9
O=C(Cc1csc(N2CCOCC2)n1)N/N=C/c1ccccc1C(=O)O	0	5	1	4	0
CCCCCc1c(-c2ccc(Cl)cc2)ncn1CCc1ccccc1OC	0	.	.	21*	1
COc1ccc(NC(=O)N(C)C[C@@H]2Oc3c(NC(=O)Nc4ccc(F)cc4)cccc3C(=O)N([C@@H](C)CO)C[C@H]2C)cc1	0	6	-4	34*	0
CCOc1cc(C(=S)N2CCOCC2)ccc1OC(=O)c1ccccc1	0	-2	-5	-4	5
CCCCn1nnc(NC(=S)NC(=O)c2cccs2)n1	.	21*	-1	-5	-4
O=C(Cc1ccccn1)N1CC2(C1)[C@H](c1ccccc1)[C@@H](CO)N2C(=O)c1ccncc1	0	1	.	45*	-3
COCCn1c(SCC(=O)Nc2ccc(OC)c(S(N)(=O)=O)c2)nc2ccccc21	.	-2	-2	7	-2
CCC(CC)CN1CCC(CN2C(=S)NC[C@@H]2[C@@H](C)CC)CC1	0	19*	1	-4	0
COc1ccccc1S(=O)(=O)N(C)C[C@H]1Oc2cc(C#CCC(C)C)ccc2S(=O)(=O)N([C@H](C)CO)C[C@@H]1C	.	30*	4	3	1
Cc1c(C(=O)NCc2ccccn2)sc2nc(-c3ccccc3)cn12	.	-3	2	2	5
CCCNC(=O)N1[C@H](C(=O)N2CCCCC2)[C@@H](CO)[C@@H]2Cn3c(ccc(-c4ccc(F)cc4)c3=O)[C@@H]21	0	-25	-3	6	-4
COc1ccc(NC(=O)CSc2nc(=O)n(CCN3CCOCC3)c3c2CCCC3)c(OC)c1	0	-1	-1	5	0
CCCCNC(=O)N1CCN(Cc2ccc(F)cc2)CC1	.	20*	.	-4	7
